Source: ChEMBL document CHEMBL5724801, “EUbOPEN Chemogenomics Library - Multiplex” (2024)
“And” between values parts separate entries of the source, which are not always exact repeats. Identical values can stand only once.

Experiments:
HEK-293T = assay: Multiplex assay against HEK293T; assay type: toxicity, cell-based; details: human
In short: (§1)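 At seeding, live cells were stained with Hoechst33342, BioTracker Green Microtubule Cytoskeleton Dye, MitoTracker Red and Annexin V Alexa Fluor 680. After compound addition they were imaged on a CQ1 microscope at 37°C and 5% CO2, and CellPathfinder machine-learning gating sorted them into Hoechst high-intensity objects or normal cells, with normal cells further split into healthy, pyknosed or fragmented nuclei and pyknosed cells into mitotic or apoptotic. Tubulin, mitochondrial-mass and membrane-permeability phenotypes are given as per cents of cells with healthy nuclei.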

U2OS = assay: Multiplex assay against U2OS; assay type: toxicity, cell-based; details: human; in short: as §1
[1] = 12 h, 1 µM, compound concentration 1 uM
[2] = 12 h, 10 µM, compound concentration 10 uM
[3] = 24 h, 1 µM, compound concentration 1 uM
[4] = 24 h, 10 µM, compound concentration 10 uM
[5] = 48 h, 1 µM, compound concentration 1 uM
[6] = 48 h, 10 µM, compound concentration 10 uM

SMILES: C[C@H](N)COC(=O)[C@@H](CCCCN)NC(=O)Cc1c(-c2ccc3ccccc3c2)[nH]c2c1ccc1ccccc12
- Population Apoptotic (%) (HEK-293T; [1]): 22% and 51%
- Population Fragmented Nuclei (%) (HEK-293T; [1]): 6% and 8%
- Population Healthy Nuclei (%) (HEK-293T; [1]): 82% and 74%
- Population Hoechst High Intensity Objects (%) (HEK-293T; [1]): 8%
- Population Membrane Permeable-Phenotype (%) (HEK-293T; [1]): 0%
- Population Mitochondria Different-Phenotype (%) (HEK-293T; [1]): 37% and 65%
- Population Mitotic Cells (%) (HEK-293T; [1]): 77% and 48%
- Population Normal (%) (HEK-293T; [1]): 91%
- Population Pyknosed Nuclei (%) (HEK-293T; [1]): 10% and 16%
- Population Tubulin-Different-Phenotype (%) (HEK-293T; [1]): 27% and 30%
- Total Cell Count (HEK-293T; [1]): 458 and 291
- Population Apoptotic (%) (HEK-293T; [2]): 41% and 61%
- Population Fragmented Nuclei (%) (HEK-293T; [2]): 7% and 5%
- Population Healthy Nuclei (%) (HEK-293T; [2]): 78%
- Population Hoechst High Intensity Objects (%) (HEK-293T; [2]): 11% and 7%
- Population Membrane Permeable-Phenotype (%) (HEK-293T; [2]): 0%
- Population Mitochondria Different-Phenotype (%) (HEK-293T; [2]): 60% and 72%
- Population Mitotic Cells (%) (HEK-293T; [2]): 58% and 38%
- Population Normal (%) (HEK-293T; [2]): 88% and 93%
- Population Pyknosed Nuclei (%) (HEK-293T; [2]): 14% and 16%
- Population Tubulin-Different-Phenotype (%) (HEK-293T; [2]): 54% and 50%
- Total Cell Count (HEK-293T; [2]): 435 and 343
- Population Apoptotic (%) (HEK-293T; [3]): 25% and 54%
- Population Fragmented Nuclei (%) (HEK-293T; [3]): 9% and 7%
- Population Healthy Nuclei (%) (HEK-293T; [3]): 77% and 80%
- Population Hoechst High Intensity Objects (%) (HEK-293T; [3]): 4% and 7%
- Population Membrane Permeable-Phenotype (%) (HEK-293T; [3]): 0% and 1%
- Population Mitochondria Different-Phenotype (%) (HEK-293T; [3]): 24% and 47%
- Population Mitotic Cells (%) (HEK-293T; [3]): 75% and 45%
- Population Normal (%) (HEK-293T; [3]): 95% and 92%
- Population Pyknosed Nuclei (%) (HEK-293T; [3]): 12%
- Population Tubulin-Different-Phenotype (%) (HEK-293T; [3]): 19% and 25%
- Total Cell Count (HEK-293T; [3]): 638 and 352
- Population Apoptotic (%) (HEK-293T; [4]): 41% and 48%
- Population Fragmented Nuclei (%) (HEK-293T; [4]): 6% and 9%
- Population Healthy Nuclei (%) (HEK-293T; [4]): 78% and 80%
- Population Hoechst High Intensity Objects (%) (HEK-293T; [4]): 6% and 7%
- Population Membrane Permeable-Phenotype (%) (HEK-293T; [4]): 0%
- Population Mitochondria Different-Phenotype (%) (HEK-293T; [4]): 57% and 54%
- Population Mitotic Cells (%) (HEK-293T; [4]): 58% and 51%
- Population Normal (%) (HEK-293T; [4]): 93% and 92%
- Population Pyknosed Nuclei (%) (HEK-293T; [4]): 14% and 10%
- Population Tubulin-Different-Phenotype (%) (HEK-293T; [4]): 45% and 42%
- Total Cell Count (HEK-293T; [4]): 539 and 439
- Population Apoptotic (%) (HEK-293T; [5]): 15% and 37%
- Population Fragmented Nuclei (%) (HEK-293T; [5]): 13% and 11%
- Population Healthy Nuclei (%) (HEK-293T; [5]): 78% and 79%
- Population Hoechst High Intensity Objects (%) (HEK-293T; [5]): 4%
- Population Membrane Permeable-Phenotype (%) (HEK-293T; [5]): 2% and 0%
- Population Mitochondria Different-Phenotype (%) (HEK-293T; [5]): 16% and 29%
- Population Mitotic Cells (%) (HEK-293T; [5]): 84% and 62%
- Population Normal (%) (HEK-293T; [5]): 95%
- Population Pyknosed Nuclei (%) (HEK-293T; [5]): 7% and 9%
- Population Tubulin-Different-Phenotype (%) (HEK-293T; [5]): 13% and 17%
- Total Cell Count (HEK-293T; [5]): 963 and 540
- Population Apoptotic (%) (HEK-293T; [6]): 27% and 32%
- Population Fragmented Nuclei (%) (HEK-293T; [6]): 13% and 14%
- Population Healthy Nuclei (%) (HEK-293T; [6]): 78% and 79%
- Population Hoechst High Intensity Objects (%) (HEK-293T; [6]): 6% and 4%
- Population Membrane Permeable-Phenotype (%) (HEK-293T; [6]): 0%
- Population Mitochondria Different-Phenotype (%) (HEK-293T; [6]): 44% and 43%
- Population Mitotic Cells (%) (HEK-293T; [6]): 72% and 67%
- Population Normal (%) (HEK-293T; [6]): 93% and 95%
- Population Pyknosed Nuclei (%) (HEK-293T; [6]): 7% and 6%
- Population Tubulin-Different-Phenotype (%) (HEK-293T; [6]): 33% and 35%
- Total Cell Count (HEK-293T; [6]): 781 and 681
- Population Apoptotic (%) (U2OS; [1]): 73% and 75%
- Population Fragmented Nuclei (%) (U2OS; [1]): 26% and 14%
- Population Healthy Nuclei (%) (U2OS; [1]): 66% and 78%
- Population Hoechst High Intensity Objects (%) (U2OS; [1]): 3% and 0%
- Population Membrane Permeable-Phenotype (%) (U2OS; [1]): 6% and 4%
- Population Mitochondria Different-Phenotype (%) (U2OS; [1]): 3% and 2%
- Population Mitotic Cells (%) (U2OS; [1]): 26% and 25%
- Population Normal (%) (U2OS; [1]): 96% and 99%
- Population Pyknosed Nuclei (%) (U2OS; [1]): 6%
- Population Tubulin-Different-Phenotype (%) (U2OS; [1]): 3% and 4%
- Total Cell Count (U2OS; [1]): 244 and 128
- Population Apoptotic (%) (U2OS; [2]): 78% and 50%
- Population Fragmented Nuclei (%) (U2OS; [2]): 23% and 24%
- Population Healthy Nuclei (%) (U2OS; [2]): 69% and 73%
- Population Hoechst High Intensity Objects (%) (U2OS; [2]): 2% and 0%
- Population Mitochondria Different-Phenotype (%) (U2OS; [2]): 1% and 3%
- Population Mitotic Cells (%) (U2OS; [2]): 21% and 50%
- Population Normal (%) (U2OS; [2]): 97% and 100%
- Population Pyknosed Nuclei (%) (U2OS; [2]): 7% and 1%
- Population Tubulin-Different-Phenotype (%) (U2OS; [2]): 3% and 5%
- Total Cell Count (U2OS; [2]): 279 and 106
- Population Apoptotic (%) (U2OS; [3]): 83% and 90%
- Population Fragmented Nuclei (%) (U2OS; [3]): 22% and 16%
- Population Healthy Nuclei (%) (U2OS; [3]): 68% and 77%
- Population Hoechst High Intensity Objects (%) (U2OS; [3]): 2% and 1%
- Population Membrane Permeable-Phenotype (%) (U2OS; [3]): 3% and 6%
- Population Mitochondria Different-Phenotype (%) (U2OS; [3]): 1%
- Population Mitotic Cells (%) (U2OS; [3]): 16% and 10%
- Population Normal (%) (U2OS; [3]): 97% and 98%
- Population Pyknosed Nuclei (%) (U2OS; [3]): 8% and 5%
- Population Tubulin-Different-Phenotype (%) (U2OS; [3]): 2% and 3%
- Total Cell Count (U2OS; [3]): 292 and 170
